Screening results from PubChem BioAssay.
NR1D1 modulator = modulators of Rev-erb alpha DNA binding, primary screen, biochemical, FITC-DNA, fluorescence polarization, uHTS; Nuclear receptor subfamily 1 group D member 1 (Homo sapiens), P20393; Rev-erbα–FITC-DNA binding, 90 min; activity, % at 10 µM; hit rate 0.79% among 370,000;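 active means activity above about 14%, limit read from the data; passing the limit was not always enough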;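 further: 0% = DMSO wells with 35 nM protein and 100% = DMSO wells with 750 nM protein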
Target sequence (P20393 whole entry, looked up): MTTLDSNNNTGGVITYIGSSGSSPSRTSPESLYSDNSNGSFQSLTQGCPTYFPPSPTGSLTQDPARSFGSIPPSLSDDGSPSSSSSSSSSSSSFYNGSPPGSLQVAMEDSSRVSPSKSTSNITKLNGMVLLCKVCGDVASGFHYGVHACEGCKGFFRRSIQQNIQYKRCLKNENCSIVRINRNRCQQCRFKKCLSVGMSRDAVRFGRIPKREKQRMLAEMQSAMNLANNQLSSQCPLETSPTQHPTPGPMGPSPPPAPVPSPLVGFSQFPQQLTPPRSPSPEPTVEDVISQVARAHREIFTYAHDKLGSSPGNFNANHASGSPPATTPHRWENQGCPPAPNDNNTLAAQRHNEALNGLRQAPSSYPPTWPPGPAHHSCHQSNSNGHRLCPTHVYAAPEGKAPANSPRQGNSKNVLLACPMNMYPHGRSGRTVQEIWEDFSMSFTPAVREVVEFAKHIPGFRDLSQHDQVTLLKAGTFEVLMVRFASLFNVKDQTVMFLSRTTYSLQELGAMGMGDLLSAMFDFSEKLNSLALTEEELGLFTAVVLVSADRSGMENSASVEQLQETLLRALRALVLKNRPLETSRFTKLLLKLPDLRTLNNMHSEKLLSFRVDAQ
NR2E3 ag-1 = inhibitors of NR2E3-RetCOR corepressor binding, primary screen, NR2E3 agonist project, biochemical, TR-FRET, GST-NR2E3, biotin-RetCOR | AID 2300, 2010 | 1536-well | hit rate 0.12% among 320,000 | Photoreceptor-specific nuclear receptor (Homo sapiens), Q9Y5X4 | inhibition of corepressor binding, % at 4.78 µM;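 active means percent inhibition above the cutoff of mean plus 3 SD of all tested compounds, set per screening campaign, cut at about 20% in these data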;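 further: 0% = DMSO wells and 100% = biotin wells as full block of FRET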
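Test system – NR2E3–RetCOR corepressor complex · Quantity – NR2E3 fusion 1.35 nM · Buffer or medium – Tris pH 7.5 · Incubation – Compound–protein incubation for 5 h at 4 °C · Technique – TR-FRET, Eu(K)-anti-GST donor, streptavidin-D2 acceptor, ex 340, em 617/671 nm · Evaluation – percent inhibition of 671/617 nm emission ratio versus biotin and DMSO controls · Plate – 1536-well format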
PG9 Ab binder = binders of HIV-1 gp120 antibody PG9, primary screen, biochemical, TR-FRET; HIV-1 gp120 / PG9 antibody interaction; TR-FRET gp120-PG9 antibody binding; inhibition, % at 6.7 µM; hit rate 0.43% among 360,000; AID 624416, 2012; in the data active means inhibition above about 8.5%
NR2E3 ag-2 = NR2E3 agonists in two-hybrid cells, primary screen, cell-based, luminescence, CHO-S, Gal4-NCOR/VP16-NR2E3 | luciferase | inhibition of corepressor binding, % at 3.98 µM | hit rate 0.35% among 360,000 | AID 602229, 2012;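 active means inhibition above the mean of all tested compounds plus 3 SD, cut at about 70% in these data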;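 further: 0% = DMSO with NR2E3 transfected cells and 100% = cells lacking NR2E3 construct; higher means lower luciferase signal from less NR2E3 corepressor binding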
MT1-MMP act inh = blockers of MT1-MMP proenzyme processing, primary screen, HT1080 RFP-PRO-GFP cells, GFP/RFP fluorescence. hit rate 0.061% among 360,000. GFP/RFP ratio change, % at 20 µM. GFP/RFP ratio fluorescence, overnight; percent of plate control window, DMSO zero. Matrix metalloproteinase-14 (Homo sapiens), P50281;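 active means GFP/RFP ratio change of at least 30% with cell ATP level not reduced by more than half and red fluorescence within 50% of control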
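Material: RFP-PRO-GFP reporter HT1080 cells. Dosing: single-point 20 µM compound, 1% DMSO. Controls: DMSO and RFP-L50D-GFP cell wells. Timing: cells overnight before dosing, compound overnight, 37 °C, 5% CO2. Measure: GFP/RFP fluorescence ratio.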
SKN-1 inh = suppressors of acrylamide-induced Pgst-4::GFP reporter in worms, primary screen, SKN-1 inhibitor project, whole organism, uHTS, GFP/RFP fluorescence ratio, strain VP596 | C. elegans VP596 Pgst-4::GFP/RFP ratio, 24 h | inhibition, % at 21.8 µM | hit rate 0.49% among 360,000 | AID 624304, 2012;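 active means interference check ratio from 0.5 to 1.5 plus GFP to RFP signal ratio inhibition reaching or exceeding a fixed threshold, cut at about 30% in these data, passing the limit was not always enough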
NR1D1 mod conf = modulators of Rev-erb alpha DNA binding, confirmation, biochemical, FITC-DNA, fluorescence polarization, single point. shares compounds with NR1D1 modulator. 90 min. activation, % at 25 µM. hit rate 61% among 3,000;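 active means activation at or above a set limit, or at least 3 SD above the negative control mean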;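 further: 0% = 35 nM protein with DMSO and 100% = 750 nM protein high control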
RORg counter = modulation of RORgamma DNA binding, dose response, counter-screen for Rev-erb alpha modulator project, biochemical, fluorescence polarization, FITC-DNA. shares compounds with NR1D1 modulator. purified RORgamma protein-FITC-DNA binding. IC50, µM. hit rate 8% among 910. AID 1259320, 2017;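 active means Compounds whose fitted half-maximal concentration for disrupting protein-DNA binding is below 10 micromolar; the record names Rev-erb in its text, so the target is in doubt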
An asterisk follows results filed as active; i = inactive; x = no result given. A selection: hits, their analogues and other compounds. The true share with any hit is near 1.9%.

SMILES	NR1D1 modulator	NR2E3 ag-1	PG9 Ab binder	NR2E3 ag-2	MT1-MMP act inh	SKN-1 inh	NR1D1 mod conf	others
Cc1nc(SCC(=O)O)c2oc3ccccc3c2n1	4	-1	0	-6	-5	-2	x
CCOC(=O)c1ccccc1NC(=O)Cn1cnc2c(cnn2-c2ccc(OC)cc2)c1=O	22*	4	-1	x	x	x	9
CCCCCCn1cc(C(=O)O)c(=O)c2cc(F)c(N3CCN(C(=O)OCC)CC3)cc21	31*	-1	1	-27	-5	-6	6
O=c1[nH]c(SCc2ccc(Cl)cc2)nc2ccsc12	-6	0	-1	x	x	x	x
O=C1C=CC(=O)N1c1ccc2c(c1)C(NC(=O)C(F)(F)F)c1ccccc1-2 (stereo unspecified)	0	x	-2	25	1	16	x
CC(=O)Nc1ccc(NC(=O)CSc2nc3ccccc3nc2N2CCC(C)CC2)cc1	45*	-2	-2	-38	-5	-7	21*
Cc1cc(NC(=O)c2ccc(S(=O)(=O)N3CCOCC3)cc2)nc2c1c(=O)oc1ccccc12	36*	2	-2	x	x	x	16
CCOC(=O)c1c(NC(=O)c2nc3n(n2)C(C(F)F)CC(C)N3)sc2c1CCCC2 (stereo unspecified)	22*	0	0	-10	7	5	7
CCNC(=O)N1CCN(c2ccc(N3CCN(C(=O)NCC)[C@@H](C)C3)c(C)c2)[C@@H](C)C1	2	x	0	x	x	x	x
Cc1ccc(-n2nccc2-c2nn(-c3cccc(C(F)(F)F)c3)c(=O)n(C)c2=O)cc1	33*	-3	-1	-9	0	1	10
COc1ccc(NC(=O)CSc2nc3ccccc3cc2Cc2ccccc2)cc1	27*	8	4	-1	-9	1	22*
Cc1ccc(NC(=O)N2CCC(c3nc4ccc(Cl)cc4[nH]3)CC2)cc1F	0	x	x	x	x	x	x
O=C(c1cc(-c2ccncc2)nc2ccc(Br)cc12)N1CCN(c2ccccn2)CC1	6	-3	0	10	-2	25	x
CC(C)C(NC(=O)c1ccccc1NC(=O)c1ccco1)C(=O)O (stereo unspecified)	-4	-3	0	9	-5	4	x
O=C(CNC(=O)c1sc2ccccc2c1Cl)NCc1ccccc1	22*	-8	-9	-37	-2	15	11
Cc1c(NC(=O)C2CCCN(S(=O)(=O)c3c(C(C)C)cc(C(C)C)cc3C(C)C)C2)c(=O)n(-c2ccccc2)n1C (stereo unspecified)	28*	x	x	x	x	x	24*
CCN1C(=O)C2(C(C(=O)c3ccc(C)o3)=C(O)C(=O)N2CCCN2CCOCC2)c2ccccc21 (stereo unspecified)	-1	7	1	-14	-1	2	x
CN1CCCCC(NC(=O)c2cccs2)C1=O (stereo unspecified)	0	x	-1	x	x	x	x
C[C@@H]1ON(C)[C@H]2C[C@H]3c4[nH]c5c(-c6ccccc6F)cccc5c4CCN3C(=O)[C@@H]12	1	x	-1	x	x	x	x
COC(=O)[C@]12C[C@H](CC(=O)NCCc3ccccc3OC)C(=O)N(Cc3ccccc3)C1=C[C@H](C1CCCC1)O[C@@H]2C	2	x	-1	x	x	x	x
O=P(O)(O)C(O)(Cc1cnc2ccccn12)P(=O)(O)O	2	x	x	x	x	x	x
CC(=O)N1CCc2c(sc(NC(=O)C3CC3)c2-c2nc3ccccc3s2)C1	170*	6	0	-20	-19	24	5
N=C1C(c2nc3ccccc3s2)=C(O)CN1C1CCC(O)CC1 (stereo unspecified)	-2	3	-2	x	x	x	x
O=C(Nc1ccc(C(F)(F)F)cc1)c1cc(-c2cccnc2)nc2ccc(Br)cc12	34*	8	0	20	23	-3	22*
COc1cccc(-c2nc(C(N)=O)c3[nH]c(=O)n(-c4ccccc4)c3n2)c1OC	-11	-2	2	11	-1	-2	x
SMILES	NR1D1 modulator	NR2E3 ag-1	PG9 Ab binder	NR2E3 ag-2	MT1-MMP act inh	SKN-1 inh	NR1D1 mod conf	others
CC(=O)NC(c1ccc(F)c(F)c1)c1nc(-c2ccc(F)c(Cl)c2)cs1 (stereo unspecified)	42*	x	0	1	1	9	-5
COC(=O)c1ccsc1NC(=O)c1ccc(Cl)s1	20*	2	-2	-12	-6	1	-2
CC(C)c1nc2sc3c(NCc4ccccc4)ncnc3c2c2c1COC(C)(C)C2	24*	-1	0	20	-1	-2	10
CCOC(=O)C1CCCN(C2=NC(=O)/C(=C/c3ccc(N(C)C)cc3)S2)C1 (stereo unspecified)	27*	0	-14	-42	-146	10	16
COC(=O)Cn1c(=NC(=O)c2cc(OC)cc(OC)c2)sc2cc(OC)ccc21	31*	-3	2	-22	2	9	5
Nc1ccn([C@@H]2O[C@H](C(=O)N[C@H](Cc3ccccc3)C(=O)N3CCC(F)(F)CC3)[C@@H](O)[C@H]2O)c(=O)n1	0	x	1	x	x	x	x
CCN(CC)C(=O)CSc1nnc2nnc3cc(OC)ccc3n12	21*	1	-1	-12	-32	-5	10
COC(=O)[C@]12C[C@H](CC(=O)N3CCCC3)C(=O)N(Cc3ccco3)C1=C[C@H](COCc1ccccc1)O[C@@H]2C	-12	x	x	x	x	x	x
COc1ccc(-c2csc3ncnc(N4CCN(S(=O)(=O)c5cccc(Br)c5)CC4)c23)cc1	16*	-2	7	2	-13	-7	18*
Cc1ccc(-n2c(SCC(=O)Nc3cccc(C)c3)nc3c(oc4ccccc43)c2=O)cc1	79*	-1	-1	x	x	x	125*	RORg counter=>40
COC(=O)C1=CN(c2ccccc2OC)C(N)=C(C#N)C1c1cccc([N+](=O)[O-])c1 (stereo unspecified)	4	x	1	x	4	2	x
Cc1ccc2c(c1)S(=O)(=O)c1ccc3ccccc3c1N2	32*	x	-3	-22	8	12	15*
